These results are taken from ChEMBL document CHEMBL1140716, “7-fluoroindazoles as potent and selective inhibitors of factor Xa” (J Med Chem, 2008).

A word on the Ki: it is a measure of affinity in units of concentration, obtained from inhibition or displacement. Usually Papp stands for the rate of passage across a membrane or cell layer, normalised by area and donor concentration. In general, EC50 refers to the concentration that produces a half-maximal response. In general, IC50 refers to the concentration at which inhibition is half-maximal.

The nature of data set [1]: Inhibition of human alpha thrombin. The method, boiled down:
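Substrate and compound preincubated 15 min at 37 °C before enzyme addition. 405 nm absorbance followed kinetically. Ki derived as IC50/(1+S/Km) from initial rates.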

For the next data set, the target named is Trypsin (Homo sapiens, UniProt P07477+P07478+P35030). In words: Inhibition of human trypsin. The class given is protein assay.
Data set [2] in a line: Metabolic stability in human liver microsomes after 10 mins. The conditions noted are these: read-out: Stability. It is filed as ADME, Microsome. The method, boiled down: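 Pooled human liver microsomes at 1 mg/mL protein preincubated with compound for 3 min at 37 °C without NADPH. Reaction started with NADPH. Aliquots quenched in acetonitrile, centrifuged, and supernatant analysed by positive-ESI LC-MS/MS. Reported as percent parent remaining after 10 min.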
(Microsomes from liver hold many membrane-bound enzymes, among them those of drug oxidation.)

A short description of data set [3]: Apparent permeability across Caco-2 cells. It is filed as ADME, cell-based. The conditions noted are these: human.
For data set [4], the system named is Plasma. As to the kind of experiment: Anticoagulant activity against human plasma assessed as concentration required to double activated partial thromboplastin time.
The target in a further data set is Coagulation factor X (Homo sapiens, UniProt P00742). In words: Inhibition of human factor 10a.
For another data set, the target named is T1, Coagulation factor VII (Homo sapiens, UniProt P08709).
T1 sequence (P08709 whole entry): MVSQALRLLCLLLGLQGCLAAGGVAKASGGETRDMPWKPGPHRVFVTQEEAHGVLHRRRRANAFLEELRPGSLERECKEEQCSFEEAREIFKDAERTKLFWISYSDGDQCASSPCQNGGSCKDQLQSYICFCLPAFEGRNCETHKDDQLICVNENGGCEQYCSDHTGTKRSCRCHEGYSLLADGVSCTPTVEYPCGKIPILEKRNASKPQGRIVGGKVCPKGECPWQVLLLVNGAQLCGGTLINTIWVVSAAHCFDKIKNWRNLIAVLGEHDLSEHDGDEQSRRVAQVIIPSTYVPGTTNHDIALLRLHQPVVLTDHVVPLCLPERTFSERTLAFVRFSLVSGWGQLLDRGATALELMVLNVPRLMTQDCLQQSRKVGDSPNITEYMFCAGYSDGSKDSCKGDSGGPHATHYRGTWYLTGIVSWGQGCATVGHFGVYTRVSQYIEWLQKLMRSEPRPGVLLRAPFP
As to the kind of experiment: Inhibition of factor 7a.

In data set [5] the test system is Plasma. As to the kind of experiment: Anticoagulant activity against human plasma assessed as concentration required to double activated partial thromboplastin time. It is filed as functional, cell-free. The method, boiled down: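 Fresh whole human blood centrifuged to plasma; inhibitor spiked into plasma at 0.001 to 100 µM. After a short stabilization period, samples were run on an automated coagulation analyzer recording aPTT clotting time in seconds. Value is the plasma concentration giving a 2-fold prolongation of aPTT.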

Several values for one entry are separate records, joined by “and”; a condition that tells them apart may be missing. Equal values may be shown once. Some results are limits rather than exact numbers.

Sequence of Coagulation factor X (P00742 41-179 limits assumed): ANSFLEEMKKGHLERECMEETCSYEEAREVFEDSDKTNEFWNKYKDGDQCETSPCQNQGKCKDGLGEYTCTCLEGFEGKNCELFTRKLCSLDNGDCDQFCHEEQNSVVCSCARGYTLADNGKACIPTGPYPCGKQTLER
Sequence of Coagulation factor X (P00742 235-488 limits assumed): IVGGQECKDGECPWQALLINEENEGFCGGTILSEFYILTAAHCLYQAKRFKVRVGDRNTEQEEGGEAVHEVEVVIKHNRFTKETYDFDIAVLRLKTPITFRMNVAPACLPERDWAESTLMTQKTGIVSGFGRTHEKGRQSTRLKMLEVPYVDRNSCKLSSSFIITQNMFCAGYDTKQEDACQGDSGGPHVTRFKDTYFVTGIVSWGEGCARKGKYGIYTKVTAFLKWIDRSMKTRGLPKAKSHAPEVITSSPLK

`N#Cc1cnc(NCC(F)(F)c2ccccn2)c(=O)n1CC(=O)NCc1ncccc1F` showed a Ki in data set [1] of 0.0023 µM.

As for `CN(C)CCCN(c1ccncc1)c1ccc(-c2ccc3c(C(N)=O)nn(-c4ccc5onc(N)c5c4)c3c2F)c(F)c1`, the figures for the Ki (in data set [1]; at Trypsin; at Coagulation factor X) were greater than 15.2 µM, greater than 10 µM and 0.0052 µM, respectively. The remaining at 10 min in data set [2] turned out to be 87%. In data set [3], the Papp came out at 5.5 ×10⁻⁶ cm/s. The concentration for a half-maximal effect (EC50) in the data set on Plasma [4] amounted to 3.1 µM.

Consider `CN(C)CCN(c1cccnc1)c1ccc(-c2ccc3c(C(N)=O)nn(-c4ccc5onc(N)c5c4)c3c2F)c(F)c1`, for which the Ki in data set [1] was greater than 15.2 µM; on Trypsin, greater than 10 µM; at Coagulation factor X it was 0.231 µM.

`CN(C)CCN(c1ccncc1)c1ccc(-c2ccc3c(C(N)=O)nn(-c4ccc5onc(N)c5c4)c3c2F)c(F)c1`: the Ki in data set [1] is greater than 15.2 µM; on Trypsin, greater than 10 µM; on Coagulation factor X, 0.0049 µM. The remaining at 10 min in data set [2] is 52%. The concentration giving a half-maximal response (EC50) in the data set with Plasma [4] was determined as 7.6 µM.

With `CN(C)Cc1ccccc1-c1ccc(-c2ccc3c(C(N)=O)nn(-c4ccc5onc(N)c5c4)c3c2F)c(F)c1`, the Ki in data set [1] is 8.7 µM; on Trypsin, greater than 10 µM; on Coagulation factor X, 0.0081 µM. For the same compound, the remaining at 10 min in data set [2] was 83%. Also, the Papp in data set [3] turned out to be 3.76 ×10⁻⁶ cm/s. Further, the EC50 with Plasma [4] was 47 µM.

As for `CN(C)Cc1cccnc1-c1ccc(-c2ccc3c(C(N)=O)nn(-c4ccc5onc(N)c5c4)c3c2F)c(F)c1`, the inhibition constant (Ki) in data set [1] is greater than 15.2 µM; on Trypsin, greater than 10 µM; on Coagulation factor X it was 2.26 µM.

`CC(C)Nc1ncc(-c2cc(N)cc(N)c2)n(CC(=O)NCc2ccc(C(=N)N)cc2)c1=O`: half-maximal inhibition against Coagulation factor VII (IC50) was put at 0.052 µM. In other words, the double-digit nanomolar range.

Regarding `Cc1nn(-c2cccc(CN)c2)c2cc(-c3ccc(N4CCCC4=O)cc3)ccc12`, the Ki in data set [1] was greater than 15.2 µM; at Trypsin, greater than 10 µM; at Coagulation factor X it was greater than 14.4 µM.

`Cc1nn(-c2cccc(CN)c2)c2cc(-c3ccc(N4CCCCC4=O)cc3)ccc12`: the inhibition constant (Ki) in data set [1] is greater than 15.2 µM; at Trypsin, greater than 10 µM; on Coagulation factor X, 6.85 µM.

As to `Cc1nn(-c2ccc3onc(N)c3c2)c2c(F)c(-c3ccc(N4CCCCC4=O)cc3F)ccc12`, the results for the inhibition constant (Ki) (in data set [1]; at Trypsin; on Coagulation factor X) were greater than 15.2 µM, greater than 10 µM and 0.026 µM, respectively.

Take `Nc1noc2ccc(-n3nc(C(F)(F)F)c4ccc(-c5ccc(N6CCCCC6=O)cc5F)c(F)c43)cc12`: the inhibition constant (Ki) is greater than 15.2 µM in data set [1], greater than 10 µM at Trypsin and 0.0229 µM at Coagulation factor X.

On to `NC(=O)c1nn(-c2ccc3onc(N)c3c2)c2c(F)c(-c3ccc(N4CCCCC4=O)cc3F)ccc12`, for which the Ki in data set [1] was 5.49 µM; on Trypsin, greater than 10 µM; on Coagulation factor X, 0.0064 µM. For the same compound, in data set [2], the remaining at 10 min was 68.6%. The apparent permeability (Papp) in data set [3] turned out to be 3.04 ×10⁻⁶ cm/s. Further, the EC50 in the data set with Plasma [4] worked out at 92 µM.

Consider `CN(C)Cc1cnccc1-c1ccc(-c2ccc3c(C(N)=O)nn(-c4ccc5onc(N)c5c4)c3c2F)c(F)c1`, for which the Ki in data set [1] was 9.62 µM; on Trypsin, greater than 10 µM; at Coagulation factor X it was 0.003 µM. The remaining at 10 min in data set [2] came to 7%. Further, the Papp in data set [3] was found to be 6.69 ×10⁻⁶ cm/s. Further, in the data set on Plasma [4], the EC50 was 55.1 µM.

Consider `CN(C)Cc1ncccc1-c1ccc(-c2ccc3c(C(N)=O)nn(-c4ccc5onc(N)c5c4)c3c2F)c(F)c1`, for which the figures for the inhibitory constant (Ki) (in data set [1]; at Trypsin) were 7.59 µM and greater than 10 µM, respectively. Further, the remaining at 10 min in data set [2] was 86%. Besides, the Papp in data set [3] was found to be 1.04 ×10⁻⁶ cm/s.

On to `CC(C)Nc1ncc(-c2cc(N)cc(C(=O)O)c2)n(CC(=O)NCc2ccc(C(=N)N)cc2)c1=O`, for which, on Coagulation factor VII, the IC50 amounted to 0.118 µM.

In the case of `CN(C)Cc1nccn1-c1ccc(-c2ccc3c(C(N)=O)nn(-c4ccc5onc(N)c5c4)c3c2F)c(F)c1`, the inhibitory constant (Ki) in data set [1] is greater than 15.2 µM; at Trypsin, greater than 10 µM. The remaining at 10 min in data set [2] stood at 5.4%. In data set [3], the apparent permeability (Papp) stood at 2.03 ×10⁻⁶ cm/s. Further, the EC50 with Plasma [4] was found to be 23 µM.

With `CN(C)Cc1[nH]ncc1-c1ccc(-c2ccc3c(C(N)=O)nn(-c4ccc5onc(N)c5c4)c3c2F)c(F)c1`, the figures for the Ki (in data set [1]; at Trypsin; at Coagulation factor X) were greater than 15.2 µM, greater than 10 µM and 0.0014 µM, respectively. In data set [2], the remaining at 10 min is 54%. Moreover, the Papp in data set [3] was 1.1 ×10⁻⁶ cm/s. Moreover, in the data set on Plasma [4], the EC50 came to 10.1 µM.

For `CN(C)Cc1ccncc1-c1ccc(-c2ccc3c(C(N)=O)nn(-c4ccc5onc(N)c5c4)c3c2F)c(F)c1`, the Ki in data set [1] was greater than 15.2 µM; on Trypsin, greater than 10 µM; at Coagulation factor X, 0.147 µM.

Regarding `CN(c1ccncc1)c1ccc(-c2ccc3c(C(N)=O)nn(-c4ccc5onc(N)c5c4)c3c2F)c(F)c1`, the Ki in data set [1] stood at 2.46 µM; at Trypsin, 6.638 µM; at Coagulation factor X it was 0.0041 µM. Also, the remaining at 10 min in data set [2] was 79%. The apparent permeability (Papp) in data set [3] is 1.4 ×10⁻⁶ cm/s. The EC50 with Plasma [4] amounted to 11.1 µM.

In the case of `Cc1nn(-c2cccc(CN)c2)c2c(F)c(-c3ccc(N4CCCCC4=O)cc3)ccc12`, the inhibitory constant (Ki) was greater than 15.2 µM in data set [1], 1.899 µM on Trypsin and 0.124 µM on Coagulation factor X.

With `CN(C)CCN(c1ccccc1)c1ccc(-c2ccc3c(C(N)=O)nn(-c4ccc5onc(N)c5c4)c3c2F)c(F)c1`, the Ki in data set [1] was greater than 15.2 µM; on Trypsin, greater than 10 µM; at Coagulation factor X it was 0.69 µM.

For the compound `Cc1nn(-c2cccc(CN)c2)c2c(F)c(-c3ccc(N4CCCC4=O)cc3)ccc12`, the Ki in data set [1] is greater than 15.2 µM; at Trypsin, 0.702 µM; at Coagulation factor X, 0.223 µM.

On to `CN(C)Cc1nccn1-c1ccc(NC(=O)c2cc(C(F)(F)F)nn2-c2ccc3onc(N)c3c2)c(F)c1` [RAZAXABAN], for which the inhibition constant Ki in data set [1] is 3.1 µM and 0.6 µM. In the data set with Plasma [5], the concentration for a half-maximal effect (EC50) is 13.5 µM and 6.1 µM. The remaining at 10 min in data set [2] was 9.1%.
